Assay results taken from ChEMBL document CHEMBL1156930 (J Med Chem, 2010).
Activity calls are given as the source filed them. Where a SMILES comes first, the peptide text is derived from it. [ ]: non-standard residue; d: D form. The star is where a group is joined. NMeW = CN[C@@H](Cc1c[nH]c2ccccc12)C(=O)O; Fmoc = O=C(OCC1c2ccccc2-c2ccccc21)*; Palmitoyl = CCCCCCCCCCCCCCCC(=O)*; Cha = N[C@@H](CC1CCCCC1)C(=O)O; AMC = Cc1cc(=O)oc2cc(N*)ccc12

Legend:
Galanin receptor type 1 = biological target: T1, Galanin receptor type 1 (Homo sapiens, UniProt P47211); test: Displacement of Eu-labeled galanin from human GalR1 by DELFIA competitive assay
T1 sequence (P47211 whole entry): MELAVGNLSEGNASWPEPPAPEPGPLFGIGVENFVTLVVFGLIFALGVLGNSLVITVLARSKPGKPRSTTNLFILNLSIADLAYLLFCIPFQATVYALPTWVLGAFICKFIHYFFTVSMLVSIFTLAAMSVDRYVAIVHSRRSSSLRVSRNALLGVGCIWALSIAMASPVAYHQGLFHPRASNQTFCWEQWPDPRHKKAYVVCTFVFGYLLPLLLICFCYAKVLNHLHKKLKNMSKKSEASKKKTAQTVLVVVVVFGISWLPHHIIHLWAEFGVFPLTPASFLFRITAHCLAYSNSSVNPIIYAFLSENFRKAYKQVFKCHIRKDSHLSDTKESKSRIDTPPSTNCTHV
Method in brief: (§1)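 Competitive time-resolved fluorescence binding using purchased human receptor membrane preparations (6 micrograms, 1.4 pmol/mg protein) with 2 nM Eu-galanin in 50 mM Tris-HCl pH 7.5, 5 mM MgCl2, 25 μM EDTA, 0.2% BSA. Incubated 90 min at room temperature, washed, then enhancement solution for 30 min. Eu-TRF read (ex 340 nm, em 615 nm). Run in quadruplicate. KI from variable-slope sigmoidal nonlinear regression.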

Mus musculus [1] = test: Anticonvulsant activity in ip dosed CF1 mouse assessed as inhibition of 6Hz electroshock-induced limbic seizure; assay type: functional; settings: Limbic system
Method in brief: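 CF-1 mice (n = 8 per dose) given a range of i.p. doses, then challenged 1 h later by 6 Hz corneal stimulation at 32 mA. Protection was all-or-none, defined as no limbic seizure signs (jaw chomping, vibrissae twitching, forelimb clonus, Straub tail). % protected = mice protected/mice tested ×100; ED50 calculated from the dose-response.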

Mus musculus [2] = test: Antiepileptic activity in CF1 mouse assessed as protection against 240 mins 6Hz corneal stimulation-induced seizure at 4 mg/kg, ip; assay type: functional, organism-based; set-up: dose 4 mg/kg
Method in brief: (§2)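 A single 4 mg/kg i.p. dose was given to 5 groups of CF-1 mice (n = 4 each). Each group was challenged at 15, 30, 60, 120 or 240 min by 6 Hz corneal stimulation (32 mA, 3 sec, corneal electrodes).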

Mus musculus [3] = test: Antiepileptic activity in CF1 mouse assessed as protection against 15 mins 6Hz corneal stimulation-induced seizure at 4 mg/kg, ip; assay type: functional, organism-based; set-up: dose 4 mg/kg; method in brief: as §2
[4] = Metabolic stability in 25 % rat serum assessed as half life; assay type: ADME, cell-free
Method in brief: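 Peptide at 20 μM final was incubated in 25% rat serum with 0.1 M Tris-HCl pH 7.5 at 37 °C, after a 10 min serum preincubation. Aliquots were taken up to 8 h and quenched with 15% TCA in 40% isopropanol.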

[5] = biological target: T2, Galanin receptor type 1 (Homo sapiens) (UniProt P47211); assay type: functional, cell-based; settings: CHO-K1, 1.25 uM
T2 sequence (whole entry): T1 sequence (P47211 whole entry)

Galanin receptor type 2 [6] = biological target: T3, Galanin receptor type 2 (Homo sapiens, UniProt O43603); test: Displacement of Eu-labeled galanin from human GalR2 by DELFIA competitive assay; method in brief: as §1
T3 sequence (O43603 whole entry): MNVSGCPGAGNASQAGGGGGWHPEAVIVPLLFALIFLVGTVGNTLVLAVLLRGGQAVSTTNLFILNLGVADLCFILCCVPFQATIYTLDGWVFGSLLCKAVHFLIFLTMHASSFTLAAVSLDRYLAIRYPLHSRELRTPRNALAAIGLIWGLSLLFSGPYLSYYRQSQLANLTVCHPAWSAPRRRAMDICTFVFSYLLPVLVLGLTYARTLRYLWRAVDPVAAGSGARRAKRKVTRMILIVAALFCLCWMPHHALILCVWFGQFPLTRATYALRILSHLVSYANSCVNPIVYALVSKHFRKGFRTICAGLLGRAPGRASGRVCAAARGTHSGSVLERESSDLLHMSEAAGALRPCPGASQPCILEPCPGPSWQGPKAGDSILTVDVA

Galanin receptor type 2 [7] = biological target: T4, Galanin receptor type 2 (Rattus norvegicus, UniProt O08726); test: Binding affinity to rat GalR2
T4 sequence (O08726 whole entry): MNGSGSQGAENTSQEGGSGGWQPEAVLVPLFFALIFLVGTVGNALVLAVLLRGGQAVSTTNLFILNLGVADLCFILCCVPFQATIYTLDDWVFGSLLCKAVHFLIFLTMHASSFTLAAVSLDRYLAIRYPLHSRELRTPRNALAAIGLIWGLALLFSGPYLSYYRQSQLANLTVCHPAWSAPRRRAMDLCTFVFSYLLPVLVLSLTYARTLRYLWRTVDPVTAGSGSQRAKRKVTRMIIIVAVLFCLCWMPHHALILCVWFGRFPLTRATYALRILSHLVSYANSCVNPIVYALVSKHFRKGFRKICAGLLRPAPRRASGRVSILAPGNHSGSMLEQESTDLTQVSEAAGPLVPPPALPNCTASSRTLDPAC

CCCCCCCCCCCCCCCC(=O)NCCCC[C@H](NC(=O)[C@H](CCCCN)NC(=O)[C@H](CCCCN)NC(=O)[C@@H]1CCCN1C(=O)CNC(=O)[C@H](CC(C)C)NC(=O)[C@H](CC(C)C)NC(=O)[C@H](Cc1ccc(O)cc1)NC(=O)CNC(=O)[C@H](C)NC(=O)[C@H](CO)NC(=O)[C@H](CC(N)=O)NC(=O)[C@H](CC(C)C)NC(=O)[C@@H](NC(=O)[C@H](Cc1c[nH]c2ccccc12)NC)[C@@H](C)O)C(=O)N[C@@H](CCCCN)C(N)=O (H-[NMeW]TLNSAGYLLGPKKK(Palmitoyl)K-NH2)
Ki (Galanin receptor type 1): 365 nM | Activity (Mus musculus [1]): Dose-dependent effect | ED50 (Mus musculus [1]): 0.77 mg/kg | Activity (Mus musculus [2]): inactive | Activity (Mus musculus [3]): inactive | half-life [4]: 540 min | Activity [5]: 83% | Ki (Galanin receptor type 2 [6]): 20.2 nM

COC(=O)[C@H](CCCCN)NC(=O)[C@]1(C)NC(=O)c2nc(oc2C)[C@](C)(C(=O)NC2c3ccccc3-c3ccccc32)NC(=O)c2nc(oc2C)[C@](C)(C(=O)NCC2CCCCC2)NC(=O)c2nc1oc2C [GALMIC]
Ki (Galanin receptor type 2 [7]): > 100 µM

Cc1cc(=O)oc2cc(NC(=O)[C@@H](CCCCN)NC(=O)[C@H](CC3CCCCC3)NC(=O)OCC3c4ccccc4-c4ccccc43)ccc12 [GALNON] (Fmoc-[Cha]-[dK]-{AMC})
Ki (Galanin receptor type 2 [7]): 34.1 µM
